Measurements from ChEMBL document CHEMBL4689842, “EUbOPEN Chemogenomics Library wave 1” (2021).
“And” between values parts separate entries of the source, which are not always exact repeats. Identical values can stand only once.

System: Fibroblast
Experiment: Multiplex assay against human fibroblast
Type: toxicity, cell-based
Details: 1 µM, compound concentration 1 uM
Procedure, shortened: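 Compound was added to live cells that had been stained at seeding with Hoechst33342, BioTracker Green Microtubule Cytoskeleton Dye, MitoTracker Red and Annexin V Alexa Fluor 680, and imaging followed on a CQ1 microscope at 37°C and 5% CO2. CellPathfinder machine-learning gating divided cells into Hoechst high-intensity objects or normal cells, normal cells into healthy, pyknosed or fragmented nuclei, and pyknosed cells into mitotic or apoptotic. Tubulin, mitochondrial-mass and membrane-permeability phenotypes are per cents of healthy-nucleus cells.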

SMILES: CN([C@@H](Cc1ccc(OS(=O)(=O)c2cccc3cnccc23)cc1)C(=O)N1CCN(c2ccccc2)CC1)S(=O)(=O)c1cccc2cnccc12
- Population Apoptotic (%) (12 h, replicate 1): 54% and 75%
- Population Fragmented Nuclei (%) (12 h, replicate 1): 29%
- Population Healthy Nuclei (%) (12 h, replicate 1): 56% and 53%
- Population Hoechst High Intensity Objects (%) (12 h, replicate 1): 8% and 14%
- Population Membrane Permeable-Phenotype (%) (12 h, replicate 1): 45%
- Population Mitotic Cells (%) (12 h, replicate 1): 45% and 25%
- Population Normal (%) (12 h, replicate 1): 91% and 85%
- Population Pyknosed Nuclei (%) (12 h, replicate 1): 13% and 17%
- Population Tubulin-Different-Phenotype (%) (12 h, replicate 1): 57% and 69%
- Total Cell Count (12 h, replicate 1): 348 and 189
- Population Apoptotic (%) (12 h, replicate 2): 50% and 80%
- Population Fragmented Nuclei (%) (12 h, replicate 2): 53% and 70%
- Population Healthy Nuclei (%) (12 h, replicate 2): 39% and 14%
- Population Hoechst High Intensity Objects (%) (12 h, replicate 2): 30% and 41%
- Population Mitochondria Different-Phenotype (%) (12 h, replicate 2): 39% and 60%
- Population Mitotic Cells (%) (12 h, replicate 2): 50% and 20%
- Population Normal (%) (12 h, replicate 2): 69% and 58%
- Population Pyknosed Nuclei (%) (12 h, replicate 2): 6% and 14%
- Population Tubulin-Different-Phenotype (%) (12 h, replicate 2): 82% and 80%
- Total Cell Count (12 h, replicate 2): 84 and 58
- Population Apoptotic (%) (24 h, replicate 1): 66% and 59%
- Population Fragmented Nuclei (%) (24 h, replicate 1): 23% and 30%
- Population Healthy Nuclei (%) (24 h, replicate 1): 61% and 59%
- Population Hoechst High Intensity Objects (%) (24 h, replicate 1): 15% and 13%
- Population Membrane Permeable-Phenotype (%) (24 h, replicate 1): 30% and 21%
- Population Mitotic Cells (%) (24 h, replicate 1): 33% and 40%
- Population Normal (%) (24 h, replicate 1): 84% and 86%
- Population Pyknosed Nuclei (%) (24 h, replicate 1): 15% and 10%
- Population Tubulin-Different-Phenotype (%) (24 h, replicate 1): 70% and 47%
- Total Cell Count (24 h, replicate 1): 184 and 365
- Population Fragmented Nuclei (%) (24 h, replicate 2): 76% and 52%
- Population Healthy Nuclei (%) (24 h, replicate 2): 14% and 38%
- Population Hoechst High Intensity Objects (%) (24 h, replicate 2): 33% and 25%
- Population Membrane Permeable-Phenotype (%) (24 h, replicate 2): 40% and 25%
- Population Mitochondria Different-Phenotype (%) (24 h, replicate 2): 40% and 33%
- Population Normal (%) (24 h, replicate 2): 66% and 74%
- Population Pyknosed Nuclei (%) (24 h, replicate 2): 8% and 9%
- Population Tubulin-Different-Phenotype (%) (24 h, replicate 2): 60% and 91%
- Total Cell Count (24 h, replicate 2): 51 and 85
